Results: ChEMBL document CHEMBL1152640, “Synthesis and antiproliferative evaluation of 6-arylindeno[1,2-c]quinoline derivatives” (Bioorg Med Chem, 2009)
The source made the active and inactive calls. No cut-off for these calls is given here.

Legend:
[1] = Antiproliferative activity against human Hep3B cells after 72 hrs by XTT assay; assay type: functional, Hep 3B2
Method in brief: (§1)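 Cells were grown as monolayers in DMEM with 10% FBS, penicillin, streptomycin and amphotericin at 37 °C and 5% CO2. Plating was 5×10³ cells/well, with treatment for 72 h in 10% FBS medium, a medium change, then another day. XTT (1 mg/mL) plus PMS in serum-free medium was added for 4 h at 37 °C and read at 492 nm. Growth was taken as % of control (mean of n = 3). GI50 was taken from the linear portion of the curve as the 50% absorbance reduction.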

HepG2 = experiment: Antiproliferative activity against human HepG2 cells after 72 hrs by XTT assay; assay type: functional; settings: HepG2, 72 h; method in brief: as §1
[2] = Antiproliferative activity against human HepG2(2.2.1) cells after 72 hrs by XTT assay; assay type: functional; settings: HepG2, 72 h; method in brief: as §1
[3] = Antiproliferative activity against human H1299 cells after 72 hrs by XTT assay; assay type: functional; settings: NCI-H1299, 72 h; method in brief: as §1
[4] = Cytotoxicity against human MRC5 cells after 72 hrs by XTT assay; assay type: cell-based; method in brief: as §1
A549 [5] = experiment: Antiproliferative activity against human A549 cells after 72 hrs by XTT assay; assay type: functional; settings: A549, 72 h; method in brief: as §1
A549 [6] = experiment: Cell cycle arrest in human A549 cells assessed as accumulation at G2/M phase at 1.0 uM after 24 hrs by flow cytometry; assay type: functional
Method in brief: (§2)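 A549 cells were exposed to DMSO or compound at 0.1, 1.0, 5.0 or 10.0 µM for 24 h. Cells were harvested, rinsed in PBS, fixed in 70% ethanol and stored at −20 °C. Staining used propidium iodide solution with 0.2 mg/mL RNase and 0.1% Triton X-100, at least 30 min at room temperature in the dark. Cell-cycle phases were read by flow cytometry.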

A549 [7] = experiment: Cell cycle arrest in human A549 cells assessed as accumulation at S phase at 5.0 uM after 24 hrs by flow cytometry; assay type: functional; method in brief: as §2
A549 [8] = experiment: Cell cycle arrest in human A549 cells assessed as accumulation at G2/M phase at 5.0 uM after 24 hrs by flow cytometry; assay type: functional; method in brief: as §2
A549 [9] = experiment: Induction of apoptosis in human A549 cells assessed as morphological changes after 24 hrs by fluorescence microscopy; assay type: functional, cell-based
Method in brief: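 A549 cells were treated with DMSO or compound at 1, 5 or 10 µM for 24 h at 37 °C, then photographed under a microscope.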

A549 [10] = experiment: Cell cycle arrest in human A549 cells assessed as accumulation at G2/M phase at 0.1 uM after 24 hrs by flow cytometry; assay type: functional; method in brief: as §2
A549 [11] = experiment: Cell cycle arrest in human A549 cells assessed as accumulation at G1 phase at 1.0 uM after 24 hrs by flow cytometry; assay type: functional; method in brief: as §2
A549 [12] = experiment: Cell cycle arrest in human A549 cells assessed as accumulation at subG1 phase at 5.0 uM after 24 hrs by flow cytometry; assay type: functional; method in brief: as §2
A549 [13] = experiment: Induction of apoptosis in human A549 cells assessed as DNA fragmentation after 24 hrs by agarose gel electrophoresis; assay type: functional, cell-based
Method in brief: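 A549 cells were treated at 1.0, 5.0 or 10.0 µM for 24 h and washed in PBS. Total genomic DNA was isolated with a kit and run on a 2.0% agarose gel in 1× TAE at 100 V.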

A549 [14] = experiment: Induction of apoptosis in human A549 cells assessed as microtubule network damage at 10.0 uM after 24 hrs by immunofluorescence; assay type: functional, cell-based
Method in brief: (§3)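 A549 cells on cover glasses were treated for 24 h, then fixed in 4% paraformaldehyde for 1 h. Glycine-PBS wash, then permeabilization with 2% FBS and 0.4% Triton X-100 for 15 min. Cells were stained with anti-β-tubulin monoclonal (1:1000, 4 °C overnight), then FITC anti-mouse IgG (1:200, 1 h, room temperature). DAPI was added for nuclei, and imaging was by confocal laser scanning microscopy.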

A549 [15] = experiment: Cell cycle arrest in human A549 cells assessed as accumulation at S phase at 0.1 uM after 24 hrs by flow cytometry; assay type: functional; method in brief: as §2
A549 [16] = experiment: Induction of apoptosis in human A549 cells assessed as PARP cleavage after 24 hrs by Western blot; assay type: functional, cell-based
Method in brief: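 Exponentially growing A549 cells were treated for 24 h, then lysed on ice for 30 min in Tris pH 7.5/NP-40 buffer with protease and phosphatase inhibitors. Protein was measured by Bradford, and 20 µg was resolved on 10% SDS–PAGE and transferred to PVDF. Blots were blocked in 5% milk, probed with anti-PARP (1:1000, 2 h) then HRP anti-rabbit (1:5000, 30 min), and reprobed for β-actin as a loading check.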

A549 [17] = experiment: Cell cycle arrest in human A549 cells assessed as accumulation at subG1 phase at 0.1 uM after 24 hrs by flow cytometry; assay type: functional; method in brief: as §2
A549 [18] = experiment: Cell cycle arrest in human A549 cells assessed as accumulation at subG1 phase at 1.0 uM after 24 hrs by flow cytometry; assay type: functional; method in brief: as §2
A549 [19] = experiment: Induction of apoptosis in human A549 cells assessed as shrinkage in microtubule network at 1.0 uM after 24 hrs by immunofluorescence; assay type: functional, cell-based; method in brief: as §3
A549 [20] = experiment: Cell cycle arrest in human A549 cells assessed as accumulation at G1 phase at 5.0 uM after 24 hrs by flow cytometry; assay type: functional; method in brief: as §2
A549 [21] = experiment: Cell cycle arrest in human A549 cells assessed as accumulation at G1 phase at 0.1 uM after 24 hrs by flow cytometry; assay type: functional; method in brief: as §2
A549 [22] = experiment: Induction of apoptosis in human A549 cells assessed as apoptotic bodies after 24 hrs by fluorescence microscopy; assay type: functional, cell-based; method in brief: as §3
A549 [23] = experiment: Cell cycle arrest in human A549 cells assessed as accumulation at S phase at 1.0 uM after 24 hrs by flow cytometry; assay type: functional; method in brief: as §2
A549 [24] = experiment: Cell cycle arrest in human A549 cells assessed as accumulation at G1 phase at 10.0 uM after 24 hrs by flow cytometry; assay type: functional; method in brief: as §2
A549 [25] = experiment: Cell cycle arrest in human A549 cells assessed as accumulation at subG1 phase at 10.0 uM after 24 hrs by flow cytometry; assay type: functional; method in brief: as §2
A549 [26] = experiment: Cell cycle arrest in human A549 cells assessed as accumulation at S phase at 10.0 uM after 24 hrs by flow cytometry; assay type: functional; method in brief: as §2
A549 [27] = experiment: Cell cycle arrest in human A549 cells assessed as accumulation at G2/M phase at 10.0 uM after 24 hrs by flow cytometry; assay type: functional; method in brief: as §2

Row | GI50 (HepG2) [µM] | GI50 (A549 [5]) [µM] | SMILES | GI50 [1] [µM] | GI50 [2] [µM] | GI50 [3] [µM] | GI50 at 72 h [4] [µM] | also measured
1 | 5.51 | 4.98 | O=C1c2cc(O)ccc2-c2c(-c3ccc(O)cc3)nc3ccc(O)cc3c21 | 12.2 | 6.61 | 10.4 | 10.3 | –
2 | 4.3 | 5.06 | O=C1c2cc(O)ccc2-c2c(-c3ccc(OCCN4CCCCC4)cc3)nc3ccccc3c21 | 5.4 | 6.4 | 6.55 | 3.1 | –
3 | 2.82 | 6.24 | O=C1c2cc(OCCN3CCCCC3)ccc2-c2c(-c3ccc(OCCN4CCCCC4)cc3)nc3ccc(F)cc3c21 | 0.66 | 3 | 0.79 | 4.52 | –
4 | 0.7 | 0.81 | O=C1c2cc(OCCN3CCCCC3)ccc2-c2c(-c3ccc(OCCN4CCCCC4)cc3)nc3ccc(OCCN4CCCCC4)cc3c21 | 5.02 | 6.07 | 6.26 | 4.64 | –
5 | 0.6 | 0.68 | CN(C)CCCOc1ccc(-c2nc3ccc(OCCCN(C)C)cc3c3c2-c2ccc(OCCCN(C)C)cc2C3=O)cc1 | 4.44 | 4.25 | 5.18 | 6.2 | Activity (A549 [6]): 11%; Activity (A549 [7]): 12.3%; Activity (A549 [8]): 15.8%; Activity (A549 [9]): Active; Activity (A549 [10]): 9.8%; Activity (A549 [11]): 75%; Activity (A549 [12]): 17.1%; Activity (A549 [13]): Active; Activity (A549 [14]): Active; Activity (A549 [15]): 16.3%; Activity (A549 [16]): Dose-dependent effect; Activity (A549 [17]): 1.5%; Activity (A549 [18]): 2%; Activity (A549 [19]): Active; Activity (A549 [20]): 71.9%; Activity (A549 [21]): 73.9%; Activity (A549 [22]): Active; Activity (A549 [23]): 13.6%
6 | > 10 | > 10 | COc1ccc(-c2nc3ccc(OC)cc3c3c2-c2ccc(OC)cc2C3=O)cc1 | 12.5 | > 10 | 7.84 | 10.2 | Activity (A549 [6]): 8.6%; Activity (A549 [24]): 76.9%; Activity (A549 [7]): 14.3%; Activity (A549 [8]): 7.8%; Activity (A549 [25]): 1%; Activity (A549 [11]): 78.2%; Activity (A549 [26]): 14.7%; Activity (A549 [12]): 1%; Activity (A549 [27]): 8.4%; Activity (A549 [18]): 0.9%; Activity (A549 [20]): 77.9%; Activity (A549 [23]): 13.2%
7 | 5.92 | 6.35 | CN(C)CCCOc1ccc(-c2nc3ccc(F)cc3c3c2-c2ccc(O)cc2C3=O)cc1 | 6.72 | 5.62 | 6.13 | 4.75 | –
8 | 0.61 | 3.67 | CN(C)CCCOc1ccc(-c2nc3ccc(F)cc3c3c2-c2ccc(OCCCN(C)C)cc2C3=O)cc1 | 0.67 | 0.59 | 0.72 | 1.86 | –

The remaining lines, values behind:

Row | SMILES | GI50 (HepG2) [µM] | GI50 (A549 [5]) [µM] | GI50 [1] [µM] | GI50 [2] [µM] | GI50 [3] [µM] | GI50 at 72 h [4] [µM] | also measured
9 | CN(C)CCCOc1ccc(-c2nc3ccccc3c3c2-c2ccc(O)cc2C3=O)cc1 | 5.59 | 5.87 | 5.34 | 6.82 | 6.39 | 4.61 | –
10 | CN(C)CCCOc1ccc(-c2nc3ccccc3c3c2-c2ccc(OCCCN(C)C)cc2C3=O)cc1 | 4.35 | 3.07 | 3.05 | 5.39 | 5.35 | 3.68 | –
11 | CCc1c2c(nc3ccc(OC(=O)N4CCC(N5CCCCC5)CC4)cc13)-c1cc3c(c(=O)n1C2)COC(=O)[C@]3(O)CC [IRINOTECAN] | 5.94 | > 10 | 4.73 | > 10 | > 10 | 77.5 | –
12 | COc1ccc(-c2nc3ccc(F)cc3c3c2-c2ccc(OC)cc2C3=O)cc1 | > 10 | > 10 | > 10 | > 10 | 6.44 | > 10 | –
13 | O=C1c2cc(O)ccc2-c2c(-c3ccc(O)cc3)nc3ccc(F)cc3c21 | > 10 | > 10 | 9.01 | > 10 | 5.88 | > 10 | –
14 | O=C1c2cc(OCCN3CCCC3)ccc2-c2c(-c3ccc(OCCN4CCCC4)cc3)nc3ccc(F)cc3c21 | 4.92 | 6.23 | 6.24 | 6.11 | 4.3 | 5.15 | –
15 | O=C1c2cc(O)ccc2-c2c(-c3ccc(OCCN4CCCC4)cc3)nc3ccccc3c21 | 4.28 | 4.33 | 3.4 | 6.06 | 7.05 | 3.16 | –
16 | O=C1c2cc(O)ccc2-c2c(-c3ccc(OCCN4CCCCC4)cc3)nc3ccc(F)cc3c21 | 4.78 | 6 | 6.61 | 6.03 | 5.32 | 5.91 | –
17 | O=C1c2cc(O)ccc2-c2c(-c3ccc(OCCN4CCCC4)cc3)nc3ccc(F)cc3c21 | 6.1 | 6.63 | 6.34 | 5.69 | 5.25 | 6.02 | –
18 | COc1ccc(-c2nc3ccccc3c3c2-c2ccc(OC)cc2C3=O)cc1 | > 10 | > 10 | > 10 | > 10 | > 10 | > 10 | –
19 | O=C1c2cc(O)ccc2-c2c(-c3ccc(O)cc3)nc3ccccc3c21 | 9.12 | > 10 | > 10 | > 10 | > 10 | > 10 | –
20 | O=C1c2cc(OCCN3CCCC3)ccc2-c2c(-c3ccc(OCCN4CCCC4)cc3)nc3ccccc3c21 | 4.03 | 3.75 | 3.46 | 6.15 | 6.95 | 5.31 | –
21 | O=C1c2cc(OCCN3CCCC3)ccc2-c2c(-c3ccc(OCCN4CCCC4)cc3)nc3ccc(OCCN4CCCC4)cc3c21 | 0.62 | 0.67 | 1.73 | 3.44 | 0.37 | 0.71 | –
22 | CC[C@@]1(O)C(=O)OCc2c1cc1n(c2=O)Cc2cc3c(CN(C)C)c(O)ccc3nc2-1 [TOPOTECAN] | 3.83 | 5.98 | 0.22 | 4.95 | > 10 | 4.25 | –
23 | O=C1c2cc(OCCN3CCCCC3)ccc2-c2c(-c3ccc(OCCN4CCCCC4)cc3)nc3ccccc3c21 | 4.32 | 5.68 | 1.35 | 6.24 | 6.38 | 4.34 | –
